Activity calls are given as the source filed them. No cut-off for these calls is given here.

What all share (format): functional
The species named for assay [1] is Cavia porcellus. As to the kind of experiment: Compound was tested for its ability to cause contraction of guinea pig ileum; Inactive.
The species named for assay [2] is Cavia porcellus. As to the kind of experiment: Compound was tested for its ability to cause contraction of guinea pig ileum; Active.
Assay [3] is filed under the species Cavia porcellus. As to the kind of experiment: Potency for guinea pig ileum contraction relative to acetylcholine. The method, boiled down: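 Ileal strip held in an oxygenated (95% O2/5% CO2) buffer bath under 1-g tension, with contraction magnitude recorded on a dynograph. An acetylcholine control response curve was run first, then a test compound curve after tissue recovery. The value is the ratio of the doses giving 50% of maximal response.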

Assay [4] is filed under the species Cavia porcellus. As to the kind of experiment: Concentration required for half-maximal contraction of guinea pig ileum.

For `CCCCCCCCCCCCCCCC1COC(COP(=O)(O)O)CO1` (stereo not drawn), the result in the assay listed under Cavia porcellus [1] was inactive.
For `CCCCCCCC/C=C/CCCCCCCC1OCC(COP(=O)([O-])O)O1.[Na+]` (cis isomer), in the assay filed under Cavia porcellus [2], the result was Active. The molecule also showed a Potency in the assay listed under Cavia porcellus [3] of 0.4%.
For `CCCCCCCC/C=C/CCCCCCCC1CCC(COP(=O)(O)O)O1` (stereo not drawn), the result in the assay filed under Cavia porcellus [1] was inactive.
Same read-out and setting: to `CCCCCCCC/C=C/CCCCCCCC1CCC(COP(=O)(O)O)C1` (cis isomer) belongs “inactive”; to `CCCCCCCCCCCCCCCC1CCC(COP(=O)(O)O)C1` (stereo not drawn), “inactive”.
On the same count and under the same terms, to `CCCCCCCCCCCCCCCC1CCC(COP(=O)(O)O)O1` (stereo not drawn) belongs “inactive”; to `CCCCCCCC/C=C/CCCCCCCC1OC(COP(=O)(O)O)CS1` (cis isomer), “inactive”.
On to `CCCCCCCC/C=C/CCCCCCCC1COC(COP(=O)([O-])O)CO1.[Na+]` (stereo not drawn), for which the result in the assay listed under Cavia porcellus [2] was Active. This molecule showed a Potency in the assay listed under Cavia porcellus [3] of 0.05%. This molecule showed a Concentration in the assay listed under Cavia porcellus [4] of 16 µM.
With `CCCCCCCCCCCCCCCC1OC(COP(=O)(O)O)CS1` (stereo not drawn), the outcome in the assay filed under Cavia porcellus [1] was inactive.
Same read-out and setting: under `CCCCCCCCCCCCCCCC1OCC(COP(=O)(O)O)O1` (stereo not drawn) stands “inactive”.

Values taken from ChEMBL document CHEMBL1122001, “Darmstoff analogues. 2. Ring and side-chain effects on smooth-muscle contraction” (1982).
